Results as given in ChEMBL document CHEMBL2069201, “N-Benzoyl anthranilic acid derivatives as selective inhibitors of aldo-keto reductase AKR1C3” (Bioorg Med Chem Lett, 2012).
Where a chain is given by its changes, count along the chain named. Activity calls are given as the source filed them. The rule behind the calls is not given here.

Tests used:
[1] = target: T1, Aldo-keto reductase family 1 member C2 (Homo sapiens) (UniProt P52895); assay: Inhibition of recombinant AKR1C2 using 1-acenaphthenol as substrate at 10 uM by spectrophotometry
T1 sequence (whole entry): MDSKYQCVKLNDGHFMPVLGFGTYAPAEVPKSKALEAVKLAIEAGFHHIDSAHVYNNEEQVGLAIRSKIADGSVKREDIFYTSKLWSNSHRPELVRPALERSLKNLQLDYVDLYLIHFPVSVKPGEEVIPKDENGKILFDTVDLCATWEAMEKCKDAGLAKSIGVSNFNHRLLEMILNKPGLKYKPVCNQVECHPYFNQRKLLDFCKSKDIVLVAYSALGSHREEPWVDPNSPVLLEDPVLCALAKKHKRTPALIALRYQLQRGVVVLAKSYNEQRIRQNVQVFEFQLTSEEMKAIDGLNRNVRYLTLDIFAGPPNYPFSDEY
Method in brief: (§1)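 Oxidation of 1-acenaphthenol was run with 2.3 mM NAD+ in 100 mM phosphate pH 9.0 containing 0.005% Triton X-114 and 5% DMSO. Substrate/enzyme were 30 µM/0.1 µM for AKR1C1, 60 µM/0.3 µM for AKR1C2 and 100 µM/1.5 µM for AKR1C3. NADH rise was read at 340 nm from initial velocities. […] Mean of two experiments.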

[2] = target: T2, Aldo-keto reductase family 1 member C1 (Homo sapiens) (UniProt Q04828); assay: Inhibition of recombinant AKR1C1 using 1-acenaphthenol as substrate at 10 uM by spectrophotometry; method in brief: as §1
T2 sequence (whole entry): T1 sequence (whole entry) with V38T, H47R, V54L, S87C, M151V, H170R, L172Q

[3] = target: T3, Aldo-keto reductase family 1 member C3 (Homo sapiens) (UniProt P42330); assay: Inhibition of recombinant AKR1C3 using 1-acenaphthenol as substrate at 10 uM by spectrophotometry; method in brief: as §1
T3 sequence (whole entry): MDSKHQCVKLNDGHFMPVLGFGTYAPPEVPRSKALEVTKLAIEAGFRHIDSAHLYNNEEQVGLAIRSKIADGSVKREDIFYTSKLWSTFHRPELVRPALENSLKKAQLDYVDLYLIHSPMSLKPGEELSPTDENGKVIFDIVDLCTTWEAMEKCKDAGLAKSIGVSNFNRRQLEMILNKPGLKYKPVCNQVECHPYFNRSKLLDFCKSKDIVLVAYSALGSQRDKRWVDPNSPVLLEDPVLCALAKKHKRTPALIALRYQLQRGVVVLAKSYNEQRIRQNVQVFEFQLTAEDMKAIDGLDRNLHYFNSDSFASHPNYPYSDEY

[4] = target: T4, Aldo-keto reductase family 1 member C1 (Homo sapiens, UniProt Q04828); assay: Inhibition of recombinant AKR1C1 using 1-acenaphthenol as substrate by spectrophotometry; method in brief: as §1
T4 sequence (Q04828 whole entry): T1 sequence (whole entry) with V38T, H47R, V54L, S87C, M151V, H170R, L172Q

[5] = target: T5, Aldo-keto reductase family 1 member C2 (Homo sapiens, UniProt P52895); assay: Inhibition of recombinant AKR1C2 using 1-acenaphthenol as substrate by spectrophotometry; method in brief: as §1
T5 sequence (P52895 whole entry): T1 sequence (whole entry)

[6] = target: T6, Aldo-keto reductase family 1 member C3 (Homo sapiens, UniProt P42330); assay: Inhibition of recombinant AKR1C3 using 1-acenaphthenol as substrate by spectrophotometry; method in brief: as §1
T6 sequence (P42330 whole entry): T3 sequence (whole entry)

[7] = target: T6, Aldo-keto reductase family 1 member C3; assay: Inhibition of recombinant AKR1C3 using S-tetralol as substrate by fluorimetry
Method in brief: (§2)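 Continuous NADP+-dependent oxidation of S-tetralol, read as NADPH fluorescence at 340/460 nm. Buffer was 100 mM phosphate pH 7.0 with 200 µM NADP+ and 4% DMSO. […] Enzyme was 111, 86, 95 and 184 nM respectively. Initial velocities were fitted to give IC50. Mean of two independent experiments.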

Homo sapiens [8] = organism: Homo sapiens; assay: Selectivity ratio of IC50 for AKR1C4 to AKR1C3
Method in brief: (§3)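 Fold selectivity for AKR1C3 was calculated from IC50 values of the secondary assay. That assay followed fluorimetric NADP+-dependent S-tetralol oxidation at pH 7.0, with substrate at each isoform's Km.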

[9] = target: T4, Aldo-keto reductase family 1 member C1; assay: Inhibition of recombinant AKR1C1 using S-tetralol as substrate by fluorimetry; method in brief: as §2
Homo sapiens [10] = organism: Homo sapiens; assay: Selectivity ratio of IC50 for AKR1C2 to AKR1C3; method in brief: as §3
[11] = target: T5, Aldo-keto reductase family 1 member C2; assay: Inhibition of recombinant AKR1C2 using S-tetralol as substrate by fluorimetry; method in brief: as §2
Homo sapiens [12] = organism: Homo sapiens; assay: Selectivity ratio of IC50 for AKR1C1 to AKR1C3; method in brief: as §3
[13] = target: T7, Aldo-keto reductase family 1 member C4 (Homo sapiens, UniProt P17516); assay: Inhibition of recombinant AKR1C4 using S-tetralol as substrate by fluorimetry
T7 sequence (P17516 whole entry): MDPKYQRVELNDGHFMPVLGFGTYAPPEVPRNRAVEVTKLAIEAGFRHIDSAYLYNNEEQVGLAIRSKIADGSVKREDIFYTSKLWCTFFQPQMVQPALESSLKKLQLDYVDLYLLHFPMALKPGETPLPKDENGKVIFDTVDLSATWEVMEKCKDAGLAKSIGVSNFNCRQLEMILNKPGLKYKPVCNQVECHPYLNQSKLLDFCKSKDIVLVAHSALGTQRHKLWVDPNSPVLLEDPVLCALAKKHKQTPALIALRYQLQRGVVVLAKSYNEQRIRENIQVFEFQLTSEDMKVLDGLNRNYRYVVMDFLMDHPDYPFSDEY
Method in brief: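 Continuous NADP+-dependent oxidation of S-tetralol, read as NADPH fluorescence at 340/460 nm. Buffer was 100 mM phosphate pH 7.0 with 200 µM NADP+ and 4% DMSO. Initial velocities were fitted to give IC50. Mean of two independent experiments.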

Structure (SMILES)	inhibition [1]	inhibition [2]	inhibition [3]	IC50 [4] [µM]	IC50 [5] [µM]	IC50 [6] [µM]	IC50 [7] [µM]	Ratio IC50 (Homo sapiens [8])	IC50 [9] [µM]	Ratio IC50 (Homo sapiens [10])	IC50 [11] [µM]	Ratio IC50 (Homo sapiens [12])	IC50 [13] [µM]
CCCCOc1cc(C(=O)Nc2ccccc2C(=O)O)ccc1[N+](=O)[O-]	58.3%	70.8%	47.2%	3.2	6.5	7.5	–	–	–	–	–	–	–
COc1cc(NC(=O)c2cccc(N)c2)c(C(=O)O)cc1OC	20.2%	18%	5.6%	–	–	–	–	–	–	–	–	–	–
CCCCOc1cccc(C(=O)Nc2ccc(Br)cc2C(=O)O)c1	70.5%	65.9%	30.4%	4.9	4.9	–	–	–	–	–	–	–	–
Nc1cccc(C(=O)Nc2ccccc2C(=O)O)c1	inactive	8%	inactive	–	–	–	–	–	–	–	–	–	–
CCOc1cccc(C(=O)Nc2ccc(Br)cc2C(=O)O)c1	36.8%	31.9%	19.1%	20.6	17.1	–	–	–	–	–	–	–	–
COc1cc(NC(=O)c2cccc(O)c2)c(C(=O)O)cc1OC	29.4%	11.8%	70.2%	–	–	5.2	2.9	18	86.3	10	30	30	50.9

The remaining lines, values ahead:

inhibition [1]	inhibition [2]	inhibition [3]	IC50 [4] [µM]	IC50 [5] [µM]	IC50 [6] [µM]	IC50 [7] [µM]	Ratio IC50 (Homo sapiens [8])	IC50 [9] [µM]	Ratio IC50 (Homo sapiens [10])	IC50 [11] [µM]	Ratio IC50 (Homo sapiens [12])	IC50 [13] [µM]	Structure (SMILES)
22.5%	inactive	inactive	–	–	–	–	–	–	–	–	–	–	Cc1cc(Cl)cc(C(=O)O)c1NC(=O)c1cccc([N+](=O)[O-])c1
33.6%	53.2%	5.6%	8.4	15.6	–	–	–	–	–	–	–	–	O=C(Nc1ccc(Br)cc1C(=O)O)c1ccc(F)c([N+](=O)[O-])c1
inactive	inactive	42.1%	–	–	12.7	5.19	> 19	> 100	9	48.1	> 19	–	O=C(Nc1ccccc1C(=O)O)c1cccc(O)c1
23.4%	inactive	3.4%	–	–	–	–	–	–	–	–	–	–	O=C(Nc1ccc(Cl)cc1C(=O)O)c1cccc([N+](=O)[O-])c1
28.7%	9.7%	5.6%	–	–	–	–	–	–	–	–	–	–	Nc1cccc(C(=O)Nc2ccc(O)cc2C(=O)O)c1
6.7%	17.4%	77.8%	–	–	2.2	0.31	65	50.8	162	50.2	164	20.1	O=C(Nc1ccc(Cl)cc1C(=O)O)c1cccc(O)c1
31.6%	inactive	1.9%	–	–	–	–	–	–	–	–	–	–	O=C(Nc1ccc(O)cc1C(=O)O)c1cccc([N+](=O)[O-])c1
10.4%	11.8%	87.9%	–	–	2.6	0.84	–	35.2	–	41.6	–	–	O=C(Nc1ccc([N+](=O)[O-])cc1C(=O)O)c1cccc(O)c1
inactive	22.2%	3.5%	–	–	–	–	–	–	–	–	–	–	COc1cc(NC(=O)c2cccc([N+](=O)[O-])c2)c(C(=O)O)cc1OC
16.7%	21.6%	89.6%	–	–	1.9	0.35	86	100	180	63	286	30.3	O=C(Nc1ccc(Br)cc1C(=O)O)c1cccc(O)c1
